ChEMBL document CHEMBL1157852, “Modulation of doxorubicin activity in cancer cells by conjugation with fatty acyl and terpenyl hydrazones” (Eur J Med Chem, 2010)
Activity calls are given as the source filed them. No cut-off for these calls is given here.

Assays:
[1] = system: Nucleic Acid; assay: Binding affinity to Escherichia coli pBR322 DNA assessed as effect on DNA electrophoretic mobility at 5 to 25 uM after 24 hrs; assay type: nucleic-acid assay
In short: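 pBR322 plasmid DNA from a TE stock incubated with compound at 0, 5, 10 and 25 µM, in the dark at 37 °C for 24 h. Samples run on 1% agarose gel in 0.5× TBE for 4 h at 66 V. Read-out: shifts in mobility of the open circular and covalently closed circular forms.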

[2] = Cytotoxicity against human 518A2 cells after 24 hrs by MTT assay; assay type: functional, cell-based; details: 518A2, 24 h
In short: (§1)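 MTT assay. Cells seeded and cultured 24 h, then exposed to compound for 24, 48 or 72 h. MTT added to a final 0.05% (HL-60, 518A2) or 0.1% (KB-V1, MCF-7) for 2 h. Formazan dissolved in 10% SDS/DMSO with 0.6% acetic acid; absorbance read at 570 nm against 630 nm background. Viability taken relative to untreated controls (100%). IC50 from concentration-response curves, mean ± SD of four independent experiments.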

[3] = Cytotoxicity against human 518A2 cells after 48 hrs by MTT assay; assay type: functional, cell-based; details: 518A2, 48 h; in short: as §1
[4] = Cytotoxicity against human 518A2 cells after 72 hrs by MTT assay; assay type: functional, cell-based; details: 518A2, 72 h; in short: as §1
[5] = system: HL-60; assay: Cytotoxicity against human HL60 cells after 24 hrs by MTT assay; assay type: functional, cell-based; details: HL-60, 24 h; in short: as §1
[6] = system: MCF7; assay: Cytotoxicity against human topotecan-resistant MCF7 cells after 48 hrs by MTT assay; assay type: functional, cell-based; details: MCF7, 48 h; in short: as §1
[7] = system: MCF7; assay: Cytotoxicity against human topotecan-resistant MCF7 cells after 72 hrs by MTT assay; assay type: functional, cell-based; details: MCF7, 72 h; in short: as §1
[8] = Cytotoxicity against human vinblastine-resistant KBV1 cells after 72 hrs by MTT assay in presence of 24 mM ABC transporter inhibitor verapamil hydrochloride; assay type: functional, cell-based; details: KB-V1, 72 h, in the assay text read “24 uM” for “24 mM”
In short: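 MTT viability assay on P-gp-overexpressing KB-V1/Vbl cells with 24 µM verapamil hydrochloride added before the compound; 72 h exposure. Formazan read at 570/630 nm relative to untreated controls. IC50 from concentration-response curves, mean ± SD of four independent experiments.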

[9] = system: MCF7; assay: Cytotoxicity against human topotecan-resistant MCF7 cells after 72 hrs by MTT assay in presence of […] BCRP inhibitor fumitremorgin C; assay type: functional, cell-based; details: MCF7, 72 h
In short: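 MCF-7/Topo cells grown in E-MEM with 2.2 g/L NaHCO₃, 110 mg/L sodium pyruvate and 5% FCS. Cells were seeded, cultured 24 h, given fumitremorgin C, then exposed to compound for 72 h. MTT was added (final 0.1%) for 2 h, medium discarded, and formazan dissolved in 10% SDS/DMSO with 0.6% acetic acid. A570 (630 background) read versus untreated controls; IC50 from concentration-response curves; four independent experiments, mean ± SD.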

[10] = system: MCF7; assay: Cytotoxicity against human doxorubicin-resistant MCF7 cells by MTT assay; assay type: functional
[11] = system: MCF7; assay: Ratio of compound IC50 to doxorubicin IC50 for human doxorubicin-resistant MCF7 cells; assay type: functional
[12] = Ratio of compound IC50 to doxorubicin IC50 for human doxorubicin-resistant KBV1 cells; assay type: functional
[13] = system: HL-60; assay: Induction of apoptosis in human HL60 cells assessed as increase of caspase 3 activity at 5 uM after 12 hrs by luminometric assay; assay type: functional, cell-based
In short: (§2)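 HL-60 and 518A2 cells treated with 5 µM compound and sampled at intervals from 1 to 24 h. Lysed in 50 mM Tris-HCl pH 7.4, 150 mM NaCl, 1% Triton X-100 with protease inhibitors for 15 min at 4 °C, spun at 800 g. Protein measured by Bradford. Caspase-3/7, -8 and -9 activities read with luminogenic peptide substrates; reported as relative luminescence.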

[14] = system: HL-60; assay: Induction of apoptosis in human HL60 cells assessed as increase of caspase 8 activity at 5 uM after 4 to 24 hrs by luminometric assay; assay type: functional, cell-based; in short: as §2
[15] = system: HL-60; assay: Induction of apoptosis in human HL60 cells assessed as increase of caspase 9 activity at 5 uM after 8 hrs by luminometric assay; assay type: functional, cell-based
In short: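 HL-60 leukaemia cells were treated with test compound and sampled at intervals from 1 to 24 h. Protein was measured by Bradford. Caspase-9 (Caspase-Glo 8 for line 1) was read from a luminogenic peptide substrate as relative luminescence.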

[16] = system: 518A2; assay: Induction of apoptosis in human 518A2 cells assessed as increase of caspase 8 activity at 5 uM measured up to 12 hrs by luminometric assay; assay type: functional, cell-based; in short: as §2
[17] = system: 518A2; assay: Induction of apoptosis in human 518A2 cells assessed as increase of caspase 3 activity at 5 uM measured up to 12 hrs by luminometric assay; assay type: functional, cell-based; in short: as §2
[18] = system: HL-60; assay: Induction of apoptosis in human HL60 cells assessed as increase of ratio of Bax to Bcl-2 mRNA expression at 5 uM after 6 to 18 hrs by RT-PCR analysis; assay type: functional, cell-based
In short: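 Real-time PCR of bax and bcl-2 mRNA in HL-60 cells after 6 h and 18 h exposure to test compound. Each gene was normalised to GAPDH, and the bax/bcl-2 expression ratio was reported.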

[19] = system: 518A2; assay: Induction of apoptosis in human 518A2 cells assessed as appearance of intact mitochondria in cytosol at 5 uM after 6 hrs using JC1 dye relative to control; assay type: functional
In short: (§3)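 Mitochondrial membrane potential measured with JC-1. Cells exposed to 5 µM compound for 6 or 18 h, pelleted at 400 g, stained with 0.2× JC-1 at 37 °C for 15 min (HL-60) or 35 min (518A2), washed and resuspended in PBS. Red fluorescence (ex 585/em 590 nm) and green (ex 510/em 527 nm) read; red/green ratio relative to untreated controls (100%). Mean ± SD, four independent experiments.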

[20] = system: 518A2; assay: Induction of apoptosis in human 518A2 cells assessed as appearance of intact mitochondria in cytosol at 5 uM after 18 hrs using JC1 dye relative to control; assay type: functional; in short: as §3
[21] = system: HL-60; assay: Induction of apoptosis in human HL60 cells assessed as appearance of intact mitochondria in cytosol at 5 uM after 6 hrs using JC1 dye relative to control; assay type: functional; in short: as §3
[22] = system: HL-60; assay: Induction of apoptosis in human HL60 cells assessed as appearance of intact mitochondria in cytosol at 5 uM after 18 hrs using JC1 dye relative to control; assay type: functional; in short: as §3
[23] = Cytotoxicity against human 518A2 cells assessed as increase in ROS production at 5 uM after 24 hrs by NBT reduction assay relative to control; assay type: functional
In short: (§4)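 NBT assay. HL-60 cells (0.5×10⁶/mL) or trypsinised 518A2 cells (5×10⁴/mL) pre-incubated 24 h at 37 °C, then given compound at a final 5 µM for 24 or 72 h. Medium removed; cells incubated with 0.1% NBT for 1 h (HL-60) or 4 h (518A2). Diformazan dissolved in 2 M KOH/DMSO; A630 read against 405 nm. Given as % of untreated controls; double quadruplicates.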

[24] = Cytotoxicity against human 518A2 cells assessed as increase in ROS production at 5 uM after 72 hrs by NBT reduction assay relative to control; assay type: functional; in short: as §4
[25] = system: HL-60; assay: Cytotoxicity against human HL60 cells assessed as increase in ROS production at 5 uM after 24 hrs by NBT reduction assay relative to control; assay type: functional; in short: as §4

With `COc1cccc2c1C(=O)c1c(O)c3c(c(O)c1C2=O)C[C@@](O)(/C(CO)=N/NC(=O)CCCCCCCCCCC(=O)O[C@@H]1C[C@H](C)CC[C@H]1C(C)C)C[C@@H]3O[C@H]1C[C@H](N)[C@H](O)[C@H](C)O1.Cl` the Activity [1] was “Active”, the IC50 [2] was 0.23 µM and the IC50 [3] was 0.16 µM. It also gave an IC50 [4] of 0.06 µM, an IC50 [5] of 0.3 µM and an IC50 [6] of 2.6 µM. The IC50 [7] was 2.6 µM, the IC50 [8] was 0.67 µM and the IC50 [9] was 0.09 µM. For the same compound, the Activity [10] was 55 nM, the “Ratio IC50” value [11] was 1.6 and the “Ratio IC50” value [12] was 1.6. The Activity [13] was “Active”, the Activity [14] was “Active” and the Activity [15] was “Active”. The Activity [16] was “inactive”, the Activity [17] was “inactive” and the Activity [18] was “Active”. The Activity [19] was 108%, the Activity [20] was 71% and the Activity [21] was 90%. For the same compound, the Activity [22] was 23%, the Activity [23] was 3.3% and the Activity [24] was 38.3%. The Activity [25] was 3.8%.
